Data reported in ChEMBL document CHEMBL1143182, “Design and synthesis of DPP-IV inhibitors lacking the electrophilic nitrile group” (Bioorg Med Chem, 2008).
The source made the active and inactive calls. No cut-off for these calls is given here.

Columns and labels:
Dipeptidyl peptidase 4 = Dipeptidyl peptidase 4 (Rattus norvegicus, UniProt P14740); assay: Inhibition of DPP4 in rat plasma by fluorescence assay; format: cell-free
Rattus norvegicus [1] = assay: Inhibition of DPP4 in Sprague-Dawley rat plasma at 3 mg/kg, po after 9 hrs; format: functional
Rattus norvegicus [2] = assay: Inhibition of DPP4 in Sprague-Dawley rat plasma at 3 mg/kg, po after 30 mins; format: functional; conditions: 0.5 h
Rattus norvegicus [3] = species on record: Rattus norvegicus; assay: Reduction in plasma glucose level in Sprague-Dawley rat by oral glucose tolerance test; format: functional, organism-based
How it was run: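 Male SD rats (400–460 g) fasted at least 20 h, dosed orally with 0.1, 0.3 or 1 mg/kg in 0.5% methyl cellulose (vehicle control) at −30 min. Oral glucose 1 g/kg at 0 min. Tail-vein blood at −5, 5, 10, 15, 30, 60, 120 min; plasma glucose by glucose oxidase peroxidase dye method.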

Sequence of Dipeptidyl peptidase 4 (P14740 whole entry): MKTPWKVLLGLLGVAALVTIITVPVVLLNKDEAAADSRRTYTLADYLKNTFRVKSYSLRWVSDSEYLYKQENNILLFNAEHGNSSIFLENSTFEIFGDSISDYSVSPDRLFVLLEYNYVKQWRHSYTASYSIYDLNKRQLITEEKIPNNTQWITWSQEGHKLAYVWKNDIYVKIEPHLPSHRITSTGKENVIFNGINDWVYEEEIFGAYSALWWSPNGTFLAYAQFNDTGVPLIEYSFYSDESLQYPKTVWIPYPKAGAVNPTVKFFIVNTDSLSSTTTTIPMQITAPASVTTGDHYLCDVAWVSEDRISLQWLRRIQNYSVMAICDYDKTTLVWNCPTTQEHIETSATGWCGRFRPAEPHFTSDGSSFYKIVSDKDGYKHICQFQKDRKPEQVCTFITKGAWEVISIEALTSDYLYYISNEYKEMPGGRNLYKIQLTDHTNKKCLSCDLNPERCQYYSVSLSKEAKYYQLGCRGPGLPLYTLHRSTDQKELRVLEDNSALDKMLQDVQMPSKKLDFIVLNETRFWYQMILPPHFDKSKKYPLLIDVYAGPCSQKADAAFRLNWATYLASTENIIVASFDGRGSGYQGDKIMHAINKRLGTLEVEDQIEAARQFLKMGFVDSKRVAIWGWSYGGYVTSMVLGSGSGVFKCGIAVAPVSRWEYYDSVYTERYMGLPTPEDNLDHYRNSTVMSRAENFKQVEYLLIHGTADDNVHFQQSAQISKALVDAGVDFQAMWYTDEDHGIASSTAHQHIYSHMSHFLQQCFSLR

SMILES | IC50 (Dipeptidyl peptidase 4) [nM] | inhibition in vivo at 3 mg/kg (Rattus norvegicus [1]) [%] | inhibition in vivo at 3 mg/kg (Rattus norvegicus [2]) [%] | Activity (Rattus norvegicus [3])
Cc1nc(N2CCN(C(=O)[C@@H]3CN[C@H](C(=O)N4CCCC4)C3)CC2)no1 | 960 | – | – | –
CC(C)c1nsc(N2CCN(C(=O)[C@@H]3CN[C@H](C(=O)N4CCCC4)C3)CC2)n1 | 190 | 43 | 85 | –
Cc1cc(N2CCN(C(=O)[C@@H]3CN[C@H](C(=O)N4CCCC4)C3)CC2)sn1 | 240 | – | – | –
Cc1nsc(N2CCCN(C(=O)[C@@H]3CN[C@H](C(=O)N4CCCC4)C3)CC2)n1 | 760 | – | – | –
Cc1cnc(N2CCN(C(=O)[C@@H]3CN[C@H](C(=O)N4CCCC4)C3)CC2)s1 | 320 | – | – | –
Cc1ncc(N2CCN(C(=O)[C@@H]3CN[C@H](C(=O)N4CCCC4)C3)CC2)s1 | 340 | – | – | –
Cc1nc(N2CCN(C(=O)[C@@H]3CN[C@H](C(=O)N4CCCC4)C3)CC2)sc1C | 510 | – | – | –
Cc1nsc(C2CCN(C(=O)[C@@H]3CN[C@H](C(=O)N4CCCC4)C3)CC2)n1 | 450 | – | – | –

The next compounds have a lower IC50 (Dipeptidyl peptidase 4) than those just listed; values first:

IC50 (Dipeptidyl peptidase 4) [nM] | SMILES | inhibition in vivo at 3 mg/kg (Rattus norvegicus [1]) [%] | inhibition in vivo at 3 mg/kg (Rattus norvegicus [2]) [%] | Activity (Rattus norvegicus [3])
150 | O=C([C@@H]1CN[C@H](C(=O)N2CCCC2)C1)N1CCN(c2nc(-c3ccccc3)ns2)CC1 | 11 | 64 | –
140 | O=C([C@@H]1CN[C@H](C(=O)N2CCCC2)C1)N1CCN(c2nc(C(F)(F)F)ns2)CC1 | 54 | 91 | –
120 | CCc1nsc(N2CCN(C(=O)[C@@H]3CN[C@H](C(=O)N4CCCC4)C3)CC2)n1 | 47 | 80 | –
110 | CCCc1nsc(N2CCN(C(=O)[C@@H]3CN[C@H](C(=O)N4CCCC4)C3)CC2)n1 | 48 | 81 | –
76 | Cc1nsc(N2CCN(C(=O)[C@@H]3CN[C@H](C(=O)N4CCSC4)C3)CC2)n1 | 75 | 91 | –
69 | Cc1nsc(N2CCN(C(=O)[C@H]3C[C@@H](C(=O)N4CCCC4)N[C@H]3C)CC2)n1 | 74 | 89 | –
60 | Cc1nsc(N2CCN(C(=O)[C@H]3C[C@@H](C(=O)N4CCSC4)N[C@H]3C)CC2)n1 | 72 | 95 | Active
58 | Cc1nsc(N2CCN(C(=O)[C@@H]3CN[C@H](C(=O)N4CCCC4)C3)CC2)n1 | 53 | 84 | –
49 | COCc1nsc(N2CCN(C(=O)[C@@H]3CN[C@H](C(=O)N4CCCC4)C3)CC2)n1 | 41 | 52 | –
45 | O=C([C@@H]1CN[C@H](C(=O)N2CCCC2)C1)N1CCN(c2ncns2)CC1 | 56 | 85 | –
